According to ChEMBL document CHEMBL3407447, “Probing the molecular and structural elements of ligands binding to the active site versus an allosteric pocket of the human farnesyl pyrophosphate synthase” (Bioorg Med Chem Lett, 2015):
Calls of active or inactive are those of the source. The calls are words filed in the database; no cut-off is given here.

Target: T1, Farnesyl pyrophosphate synthase (Homo sapiens, UniProt P14324)
T1 sequence (P14324 whole entry): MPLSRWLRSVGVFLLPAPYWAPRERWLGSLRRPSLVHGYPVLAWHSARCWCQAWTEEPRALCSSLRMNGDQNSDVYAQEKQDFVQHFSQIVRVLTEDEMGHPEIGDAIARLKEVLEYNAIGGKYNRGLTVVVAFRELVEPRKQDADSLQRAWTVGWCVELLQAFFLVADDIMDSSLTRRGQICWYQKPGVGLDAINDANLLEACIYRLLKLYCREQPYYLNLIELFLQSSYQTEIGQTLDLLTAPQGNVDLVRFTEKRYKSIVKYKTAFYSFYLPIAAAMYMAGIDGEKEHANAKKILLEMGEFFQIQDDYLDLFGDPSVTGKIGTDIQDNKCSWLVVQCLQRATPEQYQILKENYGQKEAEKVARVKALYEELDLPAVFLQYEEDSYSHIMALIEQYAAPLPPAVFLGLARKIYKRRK
Assay: Inhibition of human FPPS
Details: not given

Row | IC50 [nM] | SMILES
1 | 1100 | CC(C)C(C)c1[nH]c2ccc(-c3ccccc3)cc2c1CC(P(=O)(O)O)P(=O)(O)O (centres undefined)

Target: T2, Farnesyl pyrophosphate synthase (Homo sapiens) (UniProt P14324)
T2 sequence (whole entry): T1 sequence (P14324 whole entry)
Assay: Inhibition of human FPPS at 10 uM
Details: not given
In short: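 Single fixed-concentration screen in the human FPPS enzyme inhibition assay, run alongside two known bisphosphonate inhibitors as positive controls.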

Row | SMILES | inhibition
2 | Cc1[nH]c2ccccc2c1CC(P(=O)(O)O)P(=O)(O)O | Active
3 | CC(C)C(C)c1[nH]c2ccc(-c3ccccc3)cc2c1CC(P(=O)(O)O)P(=O)(O)O (centres undefined) | Active
4 | Cn1c(NCC(P(=O)(O)O)P(=O)(O)O)nc2ncccc21 | Active
5 | CC(C)n1cc(CC(P(=O)(O)O)P(=O)(O)O)c2ccccc21 | Active
6 | CC(c1[nH]c2ccccc2c1CC(P(=O)(O)O)P(=O)(O)O)C1CCCC1 (centres undefined) | Active
7 | Cn1cc(CC(P(=O)(O)O)P(=O)(O)O)c2ccccc21 | Active
8 | Cc1c(CC(P(=O)(O)O)P(=O)(O)O)c2ccccc2n1C | Active

Next, values leading:

Row | inhibition | SMILES
9 | inactive | Cn1c(NCC(P(=O)(O)O)P(=O)(O)O)nc2cccnc21
10 | Active | CCn1cc(CC(P(=O)(O)O)P(=O)(O)O)c2ccccc21
11 | Active | CC(C)(C)c1[nH]c2ccccc2c1CC(P(=O)(O)O)P(=O)(O)O
12 | Active | CC(C)C(C)c1[nH]c2ccccc2c1CC(P(=O)(O)O)P(=O)(O)O (centres undefined)

Tested on: Rattus norvegicus
Assay: Reduction in hypercalcemia in sc dosed rat
Format: functional
Details: read-out: MED

Row | SMILES | minimal effective dose [mg/kg]
13 | O.O=P(O)(O)C(O)(Cn1ccnc1)P(=O)(O)O [ZOLEDRONIC ACID] | 0.03
14 | O=P(O)(O)C(O)(Cc1cnc2ccccn12)P(=O)(O)O [MINODRONIC ACID] | 0.03
